# Measured values: ChEMBL document CHEMBL4007489, “First Bispecific Inhibitors of the Epidermal Growth Factor Receptor Kinase and the NF-κB Activity As Novel Anticancer Agents” (J Med Chem, 2017)
# The source made the active and inactive calls. The calls are words filed in the database; no cut-off is given here.
# Key:
# [1] = molecular target: Serine/threonine-protein kinase pim-1 (Homo sapiens, UniProt P11309); assay: Inhibition of human recombinant full length His-tagged PIM-1 expressed in baculovirus expression system
# Serine/threonine-protein kinase pim-1, sequence (P11309 whole entry): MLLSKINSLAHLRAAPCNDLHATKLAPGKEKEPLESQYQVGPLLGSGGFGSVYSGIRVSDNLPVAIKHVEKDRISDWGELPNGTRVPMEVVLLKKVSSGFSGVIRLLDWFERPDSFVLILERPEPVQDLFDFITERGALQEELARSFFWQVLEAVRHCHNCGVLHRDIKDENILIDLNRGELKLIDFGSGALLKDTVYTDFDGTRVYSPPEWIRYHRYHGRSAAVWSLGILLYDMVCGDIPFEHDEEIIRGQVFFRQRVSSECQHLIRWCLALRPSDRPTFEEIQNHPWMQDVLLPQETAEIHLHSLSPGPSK
# [2] = molecular target: T1, Proteasome component C5 (Homo sapiens) (UniProt P20618); assay: Inhibition of caspase like activity of 26S proteasome derived from human MDA-MB-231 cells at 50 uM
# T1 sequence (whole entry): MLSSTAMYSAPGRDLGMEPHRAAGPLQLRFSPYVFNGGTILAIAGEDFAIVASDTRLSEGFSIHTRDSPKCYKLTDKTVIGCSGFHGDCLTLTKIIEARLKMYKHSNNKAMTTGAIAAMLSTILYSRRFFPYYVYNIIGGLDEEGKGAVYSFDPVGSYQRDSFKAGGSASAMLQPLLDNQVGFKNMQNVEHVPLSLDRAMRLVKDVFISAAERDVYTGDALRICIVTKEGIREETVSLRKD
# Method in brief: (§1)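 Total protein extract from MDA-MB-231 cells served as the source of 26S proteasome. Trypsin-like, chymotrypsin-like and caspase-like activities were each measured with a specific fluorigenic peptide substrate.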
# [3] = system: A549; assay: cells; assay type: functional; conditions: Homo sapiens, A549, 48 h
# [4] = in vitro; conditions: human, HUVEC
# [5] = in vitro; conditions: chinese hamster, CHO-K1 cells
# [6] = molecular target: Transcription factor p65 (Homo sapiens) (UniProt Q04206); assay: Inhibition of TNFalpha-stimulated DNA binding activity of NF-kappaB-p65 in nuclear extracts of human MDA-MB-231 cells at 2.5 to 15 uM incubated for 12 hrs followed by TNFalpha stimulation measured after 20 mins by ELISA
# Transcription factor p65 (Homo sapiens), sequence (Q04206 whole entry): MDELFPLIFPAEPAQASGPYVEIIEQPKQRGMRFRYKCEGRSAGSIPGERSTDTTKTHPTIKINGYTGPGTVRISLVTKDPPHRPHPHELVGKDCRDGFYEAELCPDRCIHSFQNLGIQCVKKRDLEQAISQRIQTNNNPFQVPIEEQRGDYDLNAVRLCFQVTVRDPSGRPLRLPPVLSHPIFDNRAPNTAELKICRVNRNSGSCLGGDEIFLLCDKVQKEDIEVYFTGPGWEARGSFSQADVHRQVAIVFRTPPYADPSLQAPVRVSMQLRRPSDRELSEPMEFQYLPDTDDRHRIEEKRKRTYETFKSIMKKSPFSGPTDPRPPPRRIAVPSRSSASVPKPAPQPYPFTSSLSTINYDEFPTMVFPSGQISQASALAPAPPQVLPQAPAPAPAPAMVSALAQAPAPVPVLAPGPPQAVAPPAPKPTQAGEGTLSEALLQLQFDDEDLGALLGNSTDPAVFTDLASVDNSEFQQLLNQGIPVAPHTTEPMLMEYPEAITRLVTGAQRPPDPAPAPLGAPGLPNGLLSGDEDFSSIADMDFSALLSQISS
# Method in brief: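 MDA-MB-231 cells exposed to compound or DMSO for 12 h, then TNFα (20 ng/mL final) for 20 min at 37 °C. Cells washed with ice-cold PBS, nuclear extracts prepared, protein measured by Bradford. 5 μg nuclear protein incubated on immobilized NF-κB response-element oligonucleotide, bound p65 detected by primary antibody and HRP secondary, absorbance 450 nm. Binding specificity checked with competing free oligonucleotide. Triplicates.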
# [7] = cells; assay type: cell-based; conditions: Homo sapiens, U-937
# [8] = molecular target: T2, MAP kinase-interacting serine/threonine-protein kinase 2 (Homo sapiens, UniProt Q9HBH9); assay: Inhibition of human full length N-terminal GST-tagged MNK2 expressed in baculovirus expression system at 5 uM
# Target sequence in this assay (Q9HBH9 whole entry, looked up): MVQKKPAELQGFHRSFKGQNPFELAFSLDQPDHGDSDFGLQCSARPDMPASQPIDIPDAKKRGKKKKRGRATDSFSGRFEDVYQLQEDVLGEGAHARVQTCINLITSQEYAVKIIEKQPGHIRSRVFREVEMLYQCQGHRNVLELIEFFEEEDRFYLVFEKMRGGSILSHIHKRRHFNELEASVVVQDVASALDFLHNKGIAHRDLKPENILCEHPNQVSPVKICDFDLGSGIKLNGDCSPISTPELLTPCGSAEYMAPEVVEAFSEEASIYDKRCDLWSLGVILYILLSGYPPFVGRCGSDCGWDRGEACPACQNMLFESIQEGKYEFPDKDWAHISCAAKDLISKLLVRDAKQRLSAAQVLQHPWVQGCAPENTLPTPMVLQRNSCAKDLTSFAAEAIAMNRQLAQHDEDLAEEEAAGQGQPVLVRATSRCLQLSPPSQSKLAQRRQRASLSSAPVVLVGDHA
# [9] = molecular target: Transcription factor p65 (Homo sapiens) (UniProt Q04206); assay: Inhibition of IL-1beta-stimulated nuclear translocation of GFP-tagged NF-kappaB-p65 (unknown origin) expressed in CHO cells at 15 uM preincubated with IL-1beta for 30 mins followed by compound addition in presence of Pluronic F127 by fluorescence assay; assay type: cell-based
# [10] = molecular target: T3, Proteasome Macropain subunit MB1 (Homo sapiens) (UniProt P28074); assay: Inhibition of chymotrypsin like activity of 26S proteasome derived from human MDA-MB-231 cells at 50 uM; method in brief: as §1
# T3 sequence (whole entry): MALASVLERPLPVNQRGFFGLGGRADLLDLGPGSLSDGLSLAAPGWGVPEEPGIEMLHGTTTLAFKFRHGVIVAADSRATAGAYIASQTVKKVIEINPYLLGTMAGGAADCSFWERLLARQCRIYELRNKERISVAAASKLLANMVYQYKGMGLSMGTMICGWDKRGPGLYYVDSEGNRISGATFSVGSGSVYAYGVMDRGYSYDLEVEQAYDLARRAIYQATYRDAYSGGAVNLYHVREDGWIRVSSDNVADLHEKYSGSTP
# [11] = molecular target: Proteasome Macropain subunit (Homo sapiens) (UniProt P49721); assay: Inhibition of trypsin like activity of 26S proteasome derived from human MDA-MB-231 cells at 50 uM; method in brief: as §1
# Proteasome Macropain subunit (Homo sapiens), sequence (P49721 whole entry): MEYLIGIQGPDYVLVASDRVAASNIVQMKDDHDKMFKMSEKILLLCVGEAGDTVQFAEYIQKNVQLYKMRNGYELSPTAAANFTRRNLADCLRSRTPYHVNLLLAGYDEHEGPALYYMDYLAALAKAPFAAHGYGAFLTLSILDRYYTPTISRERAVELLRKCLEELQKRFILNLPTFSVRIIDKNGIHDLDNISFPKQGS
# [12] = molecular target: T2, MAP kinase-interacting serine/threonine-protein kinase 2; assay: Inhibition of human full length N-terminal GST-tagged MNK2 expressed in baculovirus expression system
# Target sequence in this assay (Q9HBH9 whole entry): as the sequence (Q9HBH9 whole entry, looked up) above
# [13] = species: Homo sapiens; conditions: at 10 µM
# [14] = molecular target: Receptor tyrosine-protein kinase erbB-4 (Homo sapiens) (UniProt Q15303); assay: Inhibition of N-terminal GST-tagged human recombinant ERBB4 expressed in baculovirus expression system at 5 uM
# Receptor tyrosine-protein kinase erbB-4 (Homo sapiens), sequence (Q15303 whole entry): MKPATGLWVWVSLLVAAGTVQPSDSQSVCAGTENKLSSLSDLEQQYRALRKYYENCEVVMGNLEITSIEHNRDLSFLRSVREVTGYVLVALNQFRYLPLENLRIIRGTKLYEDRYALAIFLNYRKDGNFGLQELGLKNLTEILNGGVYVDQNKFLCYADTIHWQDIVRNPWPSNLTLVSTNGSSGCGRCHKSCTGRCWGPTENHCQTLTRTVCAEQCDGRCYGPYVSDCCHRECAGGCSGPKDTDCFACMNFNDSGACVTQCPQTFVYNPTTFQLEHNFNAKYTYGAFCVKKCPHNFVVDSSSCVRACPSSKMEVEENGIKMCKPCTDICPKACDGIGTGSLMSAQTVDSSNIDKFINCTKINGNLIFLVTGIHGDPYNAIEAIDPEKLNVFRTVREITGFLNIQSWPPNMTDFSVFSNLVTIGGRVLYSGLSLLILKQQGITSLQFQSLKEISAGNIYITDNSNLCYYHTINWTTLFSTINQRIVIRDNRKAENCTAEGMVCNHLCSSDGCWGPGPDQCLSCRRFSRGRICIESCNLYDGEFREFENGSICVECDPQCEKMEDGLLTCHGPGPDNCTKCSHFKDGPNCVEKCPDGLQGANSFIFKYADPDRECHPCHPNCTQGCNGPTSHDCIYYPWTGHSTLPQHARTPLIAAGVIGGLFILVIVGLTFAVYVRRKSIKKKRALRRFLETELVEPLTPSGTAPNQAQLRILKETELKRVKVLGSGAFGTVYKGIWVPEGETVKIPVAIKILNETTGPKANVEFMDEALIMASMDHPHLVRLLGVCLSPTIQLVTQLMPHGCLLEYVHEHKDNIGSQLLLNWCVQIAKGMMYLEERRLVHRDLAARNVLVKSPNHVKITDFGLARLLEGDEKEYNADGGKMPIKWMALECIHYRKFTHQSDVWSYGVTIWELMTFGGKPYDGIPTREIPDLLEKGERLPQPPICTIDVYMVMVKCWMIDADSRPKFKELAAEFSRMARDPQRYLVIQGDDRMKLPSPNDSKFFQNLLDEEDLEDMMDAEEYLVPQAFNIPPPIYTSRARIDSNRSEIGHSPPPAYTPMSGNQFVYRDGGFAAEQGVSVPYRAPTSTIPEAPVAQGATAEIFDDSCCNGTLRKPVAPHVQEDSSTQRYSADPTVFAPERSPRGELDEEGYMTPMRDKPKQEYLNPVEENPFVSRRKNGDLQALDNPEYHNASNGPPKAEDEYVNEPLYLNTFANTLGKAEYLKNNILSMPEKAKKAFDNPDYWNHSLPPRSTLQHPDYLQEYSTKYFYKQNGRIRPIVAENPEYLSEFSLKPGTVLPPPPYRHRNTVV
# [15] = molecular target: Transcription factor p65 (Homo sapiens) (UniProt Q04206); assay: Inhibition of NF-kappaB-p65 binding to NF-kappaB response element oligonucleotide in nuclear extracts of 12 hrs compound pre-treated human MDA-MB-231 cells at 2.5 to 15 uM by ELISA
# Method in brief: (§2)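 MDA-MB-231 cells treated with compound or DMSO for 12 h; in some runs TNFα (20 ng/mL final) added for a further 20 min at 37 °C. Nuclear extracts prepared on ice and protein measured by Bradford. 5 μg of extract incubated on plate-immobilized NF-κB response element oligonucleotide. Bound complexes detected with anti-p65 primary and HRP secondary antibody, read at 450 nm. Specificity checked by competition with free oligonucleotide; triplicates.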
# [16] = molecular target: Transcription factor p65 (Homo sapiens) (UniProt Q04206); assay: Inhibition of TNFalpha-stimulated DNA binding activity of NF-kappaB-p65 in human MDA-MB-231 cells at 2.5 to 15 uM incubated for 12 hrs followed by TNFalpha stimulation measured after 20 mins by ELISA; assay type: cell-based; method in brief: as §2
# [17] = system: MDA-MB-231; assay: cells; assay type: functional; conditions: Homo sapiens, MDA-MB-231, 48 h
# [18] = species: Homo sapiens; conditions: at 2.5 to 15 µM
# [19] = molecular target: Transcription factor p65 (Homo sapiens) (UniProt Q04206); assay: Inhibition of IL-1beta-stimulated nuclear translocation of GFP-tagged NF-kappaB-p65 (unknown origin) expressed in CHO cells at 15 uM preincubated with IL-1beta for 30 mins followed by compound addition by fluorescence assay; assay type: cell-based
# [20] = Selectivity ratio of GI50 for CHOK1 cells to GI50 for human A549 cells
# [21] = molecular target: T4, Epidermal growth factor receptor (Homo sapiens, UniProt P00533); conditions: at 150 nM
# T4 sequence (P00533 whole entry): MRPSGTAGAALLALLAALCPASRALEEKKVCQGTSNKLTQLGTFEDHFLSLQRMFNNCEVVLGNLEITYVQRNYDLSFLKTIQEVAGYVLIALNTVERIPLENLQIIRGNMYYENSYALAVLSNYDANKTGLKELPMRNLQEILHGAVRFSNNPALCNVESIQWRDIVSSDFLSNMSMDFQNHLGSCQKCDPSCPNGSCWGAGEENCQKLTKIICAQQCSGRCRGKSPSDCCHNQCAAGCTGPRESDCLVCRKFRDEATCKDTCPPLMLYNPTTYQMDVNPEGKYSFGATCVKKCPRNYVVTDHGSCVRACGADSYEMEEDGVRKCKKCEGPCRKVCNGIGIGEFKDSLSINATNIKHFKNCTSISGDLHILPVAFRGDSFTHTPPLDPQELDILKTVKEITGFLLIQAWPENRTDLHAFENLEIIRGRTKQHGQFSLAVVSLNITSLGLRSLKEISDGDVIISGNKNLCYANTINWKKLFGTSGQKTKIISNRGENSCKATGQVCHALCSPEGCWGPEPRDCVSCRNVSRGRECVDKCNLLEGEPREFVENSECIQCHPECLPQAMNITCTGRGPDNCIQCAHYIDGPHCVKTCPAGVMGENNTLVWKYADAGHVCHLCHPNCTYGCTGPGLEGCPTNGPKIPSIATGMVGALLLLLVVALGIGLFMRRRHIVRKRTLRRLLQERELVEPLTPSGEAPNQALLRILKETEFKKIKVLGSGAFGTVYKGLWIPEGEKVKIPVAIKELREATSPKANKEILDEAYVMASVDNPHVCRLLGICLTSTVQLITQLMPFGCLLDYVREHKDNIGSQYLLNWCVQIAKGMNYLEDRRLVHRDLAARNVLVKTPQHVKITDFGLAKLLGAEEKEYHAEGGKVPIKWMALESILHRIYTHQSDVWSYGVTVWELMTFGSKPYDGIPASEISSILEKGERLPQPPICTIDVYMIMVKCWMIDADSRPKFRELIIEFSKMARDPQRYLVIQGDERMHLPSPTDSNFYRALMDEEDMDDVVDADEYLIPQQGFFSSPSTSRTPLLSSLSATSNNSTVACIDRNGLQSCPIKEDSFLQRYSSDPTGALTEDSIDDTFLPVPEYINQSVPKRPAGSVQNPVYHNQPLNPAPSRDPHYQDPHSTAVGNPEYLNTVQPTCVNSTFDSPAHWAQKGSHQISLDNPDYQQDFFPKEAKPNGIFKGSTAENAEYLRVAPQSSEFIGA
# [22] = Selectivity ratio of GI50 for HUVEC to GI50 for human A549 cells
# [23] = Selectivity ratio of GI50 for HUVEC to GI50 for human MDA-MB-231 cells
# [24] = system: MDA-MB-231; assay: Potency index, ratio of gefitinib GI50 to compound GI50 for human MDA-MB-231 cells; assay type: functional
# [25] = molecular target: T4, Epidermal growth factor receptor; assay: biochemical; assay type: cell-based
# [26] = Selectivity ratio of GI50 for CHOK1 cells to GI50 for human MDA-MB-231 cells
SMILES,inhibition [2],GI50 [3] [nM],GI50 at 48 h [4] [nM],GI50 at 48 h [5] [nM],IC50 [7] [nM],inhibition [9],inhibition [10],inhibition [11],inhibition [13] [%],GI50 [17] [nM],inhibition [19],also measured
S=C(Nc1cccc(Cl)c1)Nc1ccc2ncnc(Nc3cccc(Br)c3)c2c1,inactive,1600,11500,25700,1900,inactive,inactive,inactive,97.4,2100,inactive,IC50 [1]: 1200 nM; inhibition [6]: inactive; inhibition [8]: 78%; IC50 [12]: 2700 nM; inhibition [14]: 54%; inhibition [15]: inactive; inhibition [16]: inactive; inhibition [18]: Dose-dependent effect
Fc1ccc(NC(=S)Nc2ccc3ncnc(Nc4cccc(Br)c4)c3c2)cc1Cl,inactive,1000,14800,52100,1000,inactive,inactive,inactive,100,300,inactive,RatioGI50 [20]: 52.1; inhibition [21]: 74.1%; RatioGI50 [22]: 14.8; RatioGI50 [23]: 49.3; RatioGI50 [24]: >35; IC50 [25]: 25.3 nM; RatioGI50 [26]: 173.7
